Consider 14 molecules from PubChem BioAssay.

As a reminder, the inhibition is the drop in the measured response relative to a control, in per cent.

The source made the active and inactive calls.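 Rule for the calls, unless noted: active = fluorescence slope after compound addition differing from the mean of all tested samples at 99.7% confidence, mostly higher but some lower; inactive = the rest.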

Test [1] is described as follows: inhibitors of TNFa-induced NFkB p65 translocation, primary screen, imaging, HUVEC, MLSMR starter and 10KST1 sets (AID 438;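 active = inhibition above 20% together with a positive visual image hit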;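 note: compound added about 3h40 before a 20 min TNFalpha stimulation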;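 for inhibition: signal is the nuclear over cytoplasmic p65 intensity ratio per well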). The settings on record: HUVEC TNFa-induced p65 nuclear translocation; cell count: measured here: nuclei count (cytotoxicity indicator), at 2.08 µM; inhibition: at 2 µM, stronger effect = higher value, 0% TNFa-plus-vehicle, 100% no-TNFa wells.
Test [2] is described as follows: inhibitors of mutant huntingtin aggregation, primary screen, imaging, exon1htt(103Q)mCFP cells, high-content imaging (AID 483;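 active = visual image review flags a hit and inhibition of aggregation exceeds 20%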;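 note: compound exposure lasted 3 days before fixation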;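 for nuclei count: percent of the per-plate median nuclei count of sample wells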). The settings on record: exon1htt(103Q)mCFP cell line, aggregate imaging, at 2 µM; inhibition of aggregation: stronger effect = higher value; nuclei count: measured here: cell count, toxicity.
Test [3] is described as follows: inhibitors of E-selectin induction by TNFa, primary screen, imaging, HUVEC, immunofluorescence, MLSMR starter and 10KST1 sets (AID 487;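 active = visually confirmed hit in the image check and inhibition above 20%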;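 for inhibition: signal is fraction of cell area covered by stained E-selectin grains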;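 for nuclei count: 100% = median nuclei count of all wells on the same plate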). The settings on record: HUVEC TNFalpha-induced E-selectin immunofluorescence imaging, at 2 µM; inhibition: stronger effect = higher value; nuclei count: measured here: cell number, toxicity.
Test [4] has as its target Voltage-gated potassium channel subunit beta-2 (Rattus norvegicus) (UniProt P62483). Kind of test: KvBeta enzyme negative modulators, primary screen, biochemical, NADPH fluorescence (AID 622;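 active = fluorescence slope higher than the sample average by over 3 SD, cut at about -0.22 in these data, passing the limit was not always enough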;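 note: slope of raw intensity against log time taken from 70 to 1610 s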). The following applies: recombinant KvBeta, 4-cyanobenzaldehyde reduction, at 10 µM, stronger effect = higher value.
Test [5] has the same target. The test is described as follows: KvBeta positive modulators, primary screen, biochemical, NADPH fluorescence (AID 623;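 active = NADPH fluorescence slope more negative than the mean of all samples by about 3 SD, 99.7% confidence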;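 note: fluorescence intensity change per second fitted from 20 to 320 s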). The settings on record: Recombinant KvBeta, NADPH fluorescence decrease slope, 10 min; at 10 µM; stronger effect = lower value.
The target of test [6] is Muscarinic acetylcholine receptor M4 (Homo sapiens) (UniProt P08173). The test is described as follows: compounds altering M4/GIRK thallium flux, either direction, primary screen, M4 allosteric agonist project, cell-based, HEK293 M4/GIRK, BTC-AM (AID 625).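 Note: thallium influx through GIRK channels coupled to M4 in HEK293 cells with BTC-AM dye.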 The settings on record: at 10 µM, actives lie on both sides. In short, it runs like this: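 Material: M4/GIRK1/GIRK2 stable HEK293 cell line. Medium: pH 7.3 thallium assay buffer. Dosing: single compound concentration, 10 µM final. Schedule: 1 h dye loading, 2 min kinetic read. Measured by: kinetic fluorescence with BTC-AM dye. Read-out: post-addition slope, 15–24 s, of baseline-normalized fluorescence. Benchmarks: carbachol and DMSO controls.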
Chain of Muscarinic acetylcholine receptor M4 (Homo sapiens) (P08173 whole entry, looked up): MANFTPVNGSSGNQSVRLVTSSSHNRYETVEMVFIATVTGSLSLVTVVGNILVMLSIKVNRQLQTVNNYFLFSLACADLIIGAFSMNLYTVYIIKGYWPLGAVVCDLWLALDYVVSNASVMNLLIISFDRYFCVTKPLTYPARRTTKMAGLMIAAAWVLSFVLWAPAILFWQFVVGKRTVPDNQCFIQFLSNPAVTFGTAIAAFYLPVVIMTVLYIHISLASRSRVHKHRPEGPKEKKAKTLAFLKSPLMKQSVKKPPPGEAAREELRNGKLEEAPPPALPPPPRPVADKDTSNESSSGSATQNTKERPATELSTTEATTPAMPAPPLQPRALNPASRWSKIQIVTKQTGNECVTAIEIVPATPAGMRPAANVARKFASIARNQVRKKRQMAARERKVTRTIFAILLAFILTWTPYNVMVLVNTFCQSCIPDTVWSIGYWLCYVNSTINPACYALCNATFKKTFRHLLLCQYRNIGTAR

Test [7] in a line: inhibitors of Sendai virus-induced IRF3 signaling, primary screen, TLR/RLR signaling modifier project, cell-based, Sendai virus stimulus, luciferase, 10K MLSCN set (AID 602276;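 active = inhibition at or above 50% at 10 µM; inactive = inhibition below 50%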;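 note: firefly luciferase from ISG56 promoter only with Renilla not read in this screen; 0% = Sendai virus plus DMSO and 100% = medium plus DMSO without virus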). The following applies: HEK293 RL24 IRF3 luciferase reporter, at 10 µM, stronger effect = higher value. Background: In a reporter assay the amount or activity of a reporter protein is the signal.
Test [8] is described as follows: inhibitors of poly I:C-induced TLR3 signaling, primary screen, cell-based, poly I:C stimulus, luciferase, 10K MLSCN set (AID 602277;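 active = inhibition of the reporter signal at or above 50%; inactive = inhibition below 50%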). The settings on record: HEK293-TLR3 RL24 IRF3 luciferase reporter, at 10 µM, stronger effect = higher value.

Chain of Voltage-gated potassium channel subunit beta-2 (Rattus norvegicus) (P62483 whole entry, looked up): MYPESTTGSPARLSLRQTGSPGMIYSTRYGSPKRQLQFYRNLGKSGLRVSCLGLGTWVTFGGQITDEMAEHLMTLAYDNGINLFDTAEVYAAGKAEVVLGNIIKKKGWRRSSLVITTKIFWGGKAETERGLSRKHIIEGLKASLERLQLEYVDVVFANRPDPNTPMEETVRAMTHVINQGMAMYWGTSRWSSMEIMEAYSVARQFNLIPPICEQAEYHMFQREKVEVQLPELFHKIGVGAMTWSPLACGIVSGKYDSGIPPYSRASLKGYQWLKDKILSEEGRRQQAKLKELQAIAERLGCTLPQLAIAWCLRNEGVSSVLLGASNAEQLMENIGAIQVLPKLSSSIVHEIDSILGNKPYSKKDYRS

With `CN(C)S(=O)(=O)n1cnc(-c2ccccc2)c1-c1ccccc1`, the cell count in test [1] amounted to 382. Besides, the inhibition is 2.8% (inactive) in test [1], -26.1% (inactive) in test [3], 11.2% (inactive) in test [7] and 20.5% (inactive) in test [8]. Further, in test [2], the inhibition of aggregation was 10.1% (inactive). Further, the nuclei count in test [2] was determined as 100%; in test [3], 107%. For the same molecule, the fluorescence slope was -0.497 (inactive) in test [4] and 0.00475 (inactive) in test [6]. Moreover, in test [5], the NADPH fluorescence slope was -9.7e-06 (inactive).
Turning to `COc1cccc(-n2c(C)nc3c(cnn3-c3ccc(Cl)cc3)c2=O)c1`, the cell count in test [1] stood at 238. Also, the inhibition was -6.4% (inactive) in test [1], -14.1% (inactive) in test [3], -4.02% (inactive) in test [7] and 4.48% (inactive) in test [8]. Moreover, the inhibition of aggregation in test [2] is -13.4% (inactive). For the same molecule, the nuclei count is 94.3% in test [2] and 114% in test [3]. Besides, the fluorescence slope in test [4] is -0.553 (inactive); in test [6], 0.00702 (inactive). Moreover, the NADPH fluorescence slope in test [5] was 7.6e-06 (inactive).
Take `CC(C)(C)c1ccccc1NC(=O)c1cccnc1`: in test [1], the cell count was determined as 224. In addition, the inhibition in test [1] was -5.6% (inactive); in test [3], -81.8% (inactive); in test [7], 15.7% (inactive); in test [8] it was 19.9% (inactive). Besides, in test [2], the inhibition of aggregation is 28.5% (inactive). Besides, the nuclei count came out at 91.8% in test [2] and 89.7% in test [3]. The fluorescence slope is -0.533 (inactive) in test [4] and 0.00439 (inactive) in test [6]. Moreover, the NADPH fluorescence slope in test [5] was -2.2e-05 (inactive).
Regarding `O=C(CN1C(=O)COc2ccccc21)NCCCN1CCN(Cc2ccccc2)CC1`, in test [1], the cell count is 470. The inhibition in test [1] was -2.6% (inactive); in test [3], -131% (inactive); in test [7], -9.51% (inactive); in test [8], -8.02% (inactive). For the same molecule, the inhibition of aggregation in test [2] is 0.5% (inactive). The nuclei count in test [2] came to 91.9%; in test [3], 232%. Moreover, the fluorescence slope in test [4] was -0.581 (inactive); in test [6], 0.00512 (inactive). Besides, in test [5], the NADPH fluorescence slope is -8.3e-06 (inactive).
On to `O=C(Nc1ccc(N2CCOCC2)c(F)c1)c1ccncc1`, for which the cell count in test [1] was 262. Also, the inhibition in test [1] is -3.2% (inactive); in test [3] it was -30% (inactive); in test [7] it was -9.16% (inactive); in test [8] it was -33.6% (inactive). In addition, the inhibition of aggregation in test [2] was 0.1% (inactive). In addition, the nuclei count in test [2] was found to be 99.8%; in test [3], 90%. The fluorescence slope in test [4] is -0.451 (inactive); in test [6], 0.00591 (inactive). Also, the NADPH fluorescence slope in test [5] is 8.4e-05 (inactive).
As to `CCCCC(c1nnnn1CS(=O)(=O)c1ccc(C)cc1)N1CCN(c2ccccc2)CC1` (centres undefined), the cell count in test [1] turned out to be 370. For the same molecule, the inhibition in test [1] is 6.6% (inactive); in test [3], -47.5% (inactive); in test [7] it was 32% (inactive); in test [8], 16.2% (inactive). Moreover, in test [2], the inhibition of aggregation is -10.3% (inactive). For the same molecule, the nuclei count in test [2] is 100%; in test [3] it was 102%. For the same molecule, the fluorescence slope was -0.46 (inactive) in test [4] and 0.00637 (inactive) in test [6]. Further, the NADPH fluorescence slope in test [5] is -2.8e-05 (inactive).
As for `CC(C)c1ccc(S(=O)(=O)N2CCN(C(=O)c3cccc(F)c3)CC2)cc1`, the cell count in test [1] came to 363. In addition, the inhibition in test [1] was 4.2% (inactive); in test [3], -70.8% (inactive); in test [7] it was 14.9% (inactive); in test [8], 17% (inactive). The inhibition of aggregation in test [2] was 17% (inactive). For the same molecule, the nuclei count in test [2] was 100%; in test [3], 118%. For the same molecule, the fluorescence slope was -0.525 (inactive) in test [4] and 0.00667 (inactive) in test [6]. For the same molecule, the NADPH fluorescence slope in test [5] was 0.000166 (inactive).
As to `COc1ccc(N(CC(=O)N2c3ccccc3CC2C)S(=O)(=O)c2c(C)noc2C)cc1` (centres undefined), in test [1], the cell count was determined as 539. Further, the inhibition is -5.8% (inactive) in test [1], -62.5% (inactive) in test [3], 14.5% (inactive) in test [7] and 30.9% (inactive) in test [8]. For the same molecule, in test [2], the inhibition of aggregation was -18.3% (inactive). The results for the nuclei count in test [2] and in test [3] were 118% and 116%, respectively. Also, the fluorescence slope in test [4] is -0.395 (inactive); in test [6], 0.00594 (inactive). The NADPH fluorescence slope in test [5] is 9.4e-05 (inactive).
Take `CCC(C)NC(=O)C1CCCN(S(=O)(=O)c2ccc(-n3cnnn3)cc2)C1` (centres undefined): in test [1], the cell count was determined as 518. The inhibition in test [1] was -5.4% (inactive); in test [3], -9.5% (inactive); in test [7], -2.34% (inactive); in test [8], -2.75% (inactive). For the same molecule, the inhibition of aggregation in test [2] was 13.6% (inactive). Also, the nuclei count amounted to 104% in test [2] and 108% in test [3]. The fluorescence slope in test [4] is -0.279 (inactive); in test [6] it was 0.00556 (inactive). The NADPH fluorescence slope in test [5] was 8.9e-07 (inactive).
Consider `CC1(C)Cc2nc3oc4c(N(CCO)Cc5ccccc5)ncnc4c3cc2CO1`, for which the cell count in test [1] amounted to 558. Further, the inhibition is 6.7% (inactive) in test [1], -29.7% (inactive) in test [3], -1.42% (inactive) in test [7] and 5.17% (inactive) in test [8]. Further, the inhibition of aggregation in test [2] was -1.1% (inactive). Further, the nuclei count was 101% in test [2] and 122% in test [3]. Besides, the fluorescence slope was -0.27 (inactive) in test [4] and 0.0057 (inactive) in test [6]. Further, in test [5], the NADPH fluorescence slope is -1.6e-05 (inactive).
As to `O=C(c1ccccc1)c1ccc2nc[nH]c2c1`, the cell count in test [1] came out at 762. In addition, the inhibition in test [1] was -1.2% (inactive); in test [3] it was -48.9% (inactive); in test [7], -13.6% (inactive); in test [8] it was -34.9% (inactive). Moreover, in test [2], the inhibition of aggregation was -14.8% (inactive). Also, the nuclei count in test [2] is 94.7%; in test [3] it was 128%. The fluorescence slope in test [4] was -0.571 (inactive); in test [6], 0.00464 (inactive). In test [5], the NADPH fluorescence slope was -3.1e-05 (inactive).
Turning to `CCOC(=O)N1CCN(C(=O)Nc2ccc3oc(C)nc3c2)CC1`, the cell count in test [1] worked out at 254. For the same molecule, the inhibition in test [1] is 4.2% (inactive); in test [3], -238% (inactive); in test [7], 5.52% (inactive); in test [8] it was -2.82% (inactive). Also, the inhibition of aggregation in test [2] is 20.5% (inactive). Further, the nuclei count was 84.8% in test [2] and 116% in test [3]. The fluorescence slope in test [4] is -0.463 (inactive); in test [6], 0.00473 (inactive). Further, the NADPH fluorescence slope in test [5] is 1.5e-05 (inactive).
As to `O=C(CSc1nnnn1Cc1ccccc1)Nc1ccc2c(c1)OCO2`, the cell count in test [1] amounted to 551. Besides, the inhibition was -10.7% (inactive) in test [1], -1% (inactive) in test [3], 1.63% (inactive) in test [7] and 2.13% (inactive) in test [8]. The inhibition of aggregation in test [2] was 10% (inactive). Also, the nuclei count in test [2] worked out at 92.1%; in test [3] it was 93.6%. In addition, the figures for the fluorescence slope in test [4] and in test [6] were -0.257 (inactive) and 0.00493 (inactive), respectively. Moreover, the NADPH fluorescence slope in test [5] is -9.5e-06 (inactive).
For the molecule `Cc1noc(C)c1C(=O)OCC(=O)Nc1ccccc1C(=O)NC(C)c1ccccc1` (centres undefined), the cell count in test [1] was found to be 503. Moreover, the inhibition in test [1] is 4.7% (inactive); in test [3], -72.6% (inactive); in test [7], 9.57% (inactive); in test [8], 7.74% (inactive). For the same molecule, in test [2], the inhibition of aggregation was -4% (inactive). Moreover, the nuclei count in test [2] was 94.3%; in test [3], 106%. Also, the fluorescence slope was -0.414 (inactive) in test [4] and 0.00545 (inactive) in test [6]. The NADPH fluorescence slope in test [5] was -0.000106 (inactive).
